An excerpt weighted towards active compounds, which were near 3.1% of everything screened.
CHO parental Ca: counter-screen: ATP calcium response change in parental CHO cells. inhibition, % at 5.6 µM. parental CHO-K1, ATP-induced calcium, Fluo-8 fluorescence. hit rate 0.63% among 330,000;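 active means inhibition above that plate's mean sample inhibition plus 3 SD, cut at about 26% in these data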
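Assay system: untransfected parental CHO cell line. Also added: ATP agonist challenge. Dosing: one dose, 5.6 µM nominal. Measured by: Fluo-8 fluorescence. Read-out: % inhibition. Benchmarks: ATP wells versus no-ATP DMSO wells. Repeats: no replicates.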
OX1R antag-1: blocks the human orexin 1 receptor. O43613. OX1R-expressing cells, FRET antagonist read-out. inhibition, % at 6.6 µM. hit rate 1.8% among 330,000; in the data active means inhibition mostly above about 38%, no sharp cut-off; inactive means mostly below about 40%
Target sequence (O43613 whole entry, looked up): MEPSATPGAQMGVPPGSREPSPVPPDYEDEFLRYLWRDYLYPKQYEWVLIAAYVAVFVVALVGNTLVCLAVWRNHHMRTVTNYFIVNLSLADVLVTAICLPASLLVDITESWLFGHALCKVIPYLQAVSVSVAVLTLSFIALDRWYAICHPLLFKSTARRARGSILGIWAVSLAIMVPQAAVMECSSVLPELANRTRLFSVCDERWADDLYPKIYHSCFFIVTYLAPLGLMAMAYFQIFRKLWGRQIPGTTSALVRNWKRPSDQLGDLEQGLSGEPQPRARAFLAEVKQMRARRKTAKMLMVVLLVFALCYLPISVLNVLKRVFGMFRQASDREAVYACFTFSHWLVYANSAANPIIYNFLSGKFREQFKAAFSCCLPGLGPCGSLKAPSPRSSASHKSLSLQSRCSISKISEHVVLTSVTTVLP
GPR7 antag: blocks human GPR7 receptor signaling; P48145; GPR7-expressing cells, fluorescence antagonist assay; inhibition, % at 4.4 µM; hit rate 1.1% among 290,000; AID 1861; in the data active means inhibition above about 16%, passing the limit was not always enough;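 further: cells stimulated with the agonist NPW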
GalR3 antagonist: human GalR3 antagonism; O60755; HEK293 GalR3-CNG cAMP membrane potential fluorescence; galR3 body fused to GalR1 C-terminus; inhibition, % at 3 µM; hit rate 0.44% among 360,000; AID 651719;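 active means inhibition above the screen-wide average plus 3 SD, cut at about 13% in these data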;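 further: forskolin and galanin both at EC90 stimulate the cells; cAMP rise reported by CNG channel membrane potential dye signal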
Target sequence (O60755 1-299 limits assumed): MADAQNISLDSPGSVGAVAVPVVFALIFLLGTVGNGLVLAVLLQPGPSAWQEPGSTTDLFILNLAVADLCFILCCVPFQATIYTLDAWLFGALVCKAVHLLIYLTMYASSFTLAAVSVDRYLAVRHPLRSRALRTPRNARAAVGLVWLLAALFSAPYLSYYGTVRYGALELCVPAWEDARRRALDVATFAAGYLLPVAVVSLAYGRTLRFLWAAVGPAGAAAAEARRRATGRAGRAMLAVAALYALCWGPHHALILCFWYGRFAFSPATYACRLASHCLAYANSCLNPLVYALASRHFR
OX1R antag-2: antagonists of human orexin 1 receptor; O43613; CHO/OX1R cells, Fluo-8 calcium fluorescence, orexin A; inhibition, % at 5 µM; hit rate 0.43% among 330,000;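 active means inhibition above its plate's threshold, mean inhibition of all tested compounds on the plate plus 3 SD, cut at about 37% in these data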
OX1R HTRF conf: OX1R (human) antagonism, HTRF confirmed; OX1R-expressing cells, HTRF antagonist assay; inhibition, % at 6.6 µM; hit rate 49% among 1,800; shares compounds with OX1R antag-1; in the data active means inhibition above about 55%;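 further: CHO cells expressing OX1R stimulated with orexin A at about EC80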
CHO-K1 HTRF: counter-screen: parental CHO-K1 HTRF response; shares compounds with OX1R antag-1; parental CHO-K1 cells, HTRF counterscreen; inhibition, % at 6.6 µM; hit rate 48% among 1,800; AID 493232; in the data active means inhibition above about 17%
Each line names hits and unclear results; the compound was inactive in the other large screens (follow-up assays come after a bar, where shown).

c1ccc2c(N3CCCCCC3)nc(-c3ccncc3)nc2c1	OX1R antag-1 88.1 | OX1R HTRF conf inactive | CHO-K1 HTRF inactive
CC1CCCCN1C(=O)Cn1cnc2cc([N+](=O)[O-])ccc2c1=O (configuration not stated)	OX1R antag-1 122.9 | OX1R HTRF conf 81.0 | CHO-K1 HTRF 85.8
CCOC(=O)c1ccc(-c2c(C(=O)OCC)oc3cc(O)c(CC)cc3c2=O)o1	OX1R antag-1 82.5 | OX1R HTRF conf inactive | CHO-K1 HTRF inactive
CCN(c1ccccc1)S(=O)(=O)c1ccc(C(=O)N(CCCN(C)C)c2nc3cc4c(cc3s2)OCO4)cc1	none
COc1cc(C(=O)Nc2cccc(-c3nc4cc(C)ccc4o3)c2)cc(OC)c1OC	none
C[C@@H](C(=O)Nc1ccc2ccccc2c1)[C@H]1C[C@]1(C)[C@H](NC(=O)c1cccnc1)c1ccccc1	OX1R antag-1 79.5 | OX1R HTRF conf 72.4 | CHO-K1 HTRF inactive
Cn1nnnc1Sc1ccc(C(=O)O)cc1[N+](=O)[O-]	OX1R antag-1 90.4 | OX1R HTRF conf inactive | CHO-K1 HTRF 54.2
NC(=O)c1c(NC(=O)c2ccccc2)sc2c1CCC2	OX1R antag-1 88.9 | OX1R HTRF conf 84.0 | CHO-K1 HTRF inactive
Cc1ccc2ncnc(Nc3ccc(C)c(C)c3)c2c1	OX1R antag-1 78 | OX1R HTRF conf inactive | CHO-K1 HTRF inactive
CCOC(=O)CSc1ccc2ccccc2n1	none
CCOC(=O)Cn1nnc(-c2ccc([N+](=O)[O-])cc2)n1	OX1R antag-1 96 | OX1R HTRF conf inactive | CHO-K1 HTRF 32
CCN(CC)CCCNc1ccc2ncn3c4ccc(O)cc4c(=O)c1c23	none (no result: CHO parental Ca, OX1R antag-1, GPR7 antag, OX1R antag-2)
O=C1N(c2ccccc2C(F)(F)F)O[C@]1(c1ccccc1)C1CCCC1	none (no result: GPR7 antag)
COc1ccc(C(=O)N2CCCCC2c2cc(C(=O)NCc3ccc(F)cc3)no2)cc1 (configuration not stated)	none (no result: CHO parental Ca, OX1R antag-1, GPR7 antag, OX1R antag-2)
N#CCCn1c(O)c(N=NC(=O)CNC(=O)c2cccs2)c2ccccc21	OX1R antag-1 93.0 | OX1R HTRF conf inactive | CHO-K1 HTRF 50.3
Nc1nonc1-c1nc2ccccc2n1CC(=O)Nc1ccccc1	none
CCOC(=O)c1cc2c(=O)n3ccccc3nc2n(CC2CCCO2)c1=NC(C)=O (configuration not stated)	OX1R antag-1 108 | OX1R HTRF conf inactive | CHO-K1 HTRF 56
O=C(Cn1cccc1C(=O)c1ccccc1)NCCC1=CCCCC1	OX1R antag-1 97.6 | OX1R HTRF conf inactive | CHO-K1 HTRF inactive
Cc1cccn2c(=O)c3cc(C#N)c(=O)n(-c4c(C)n(C)n(-c5ccccc5)c4=O)c3nc12	OX1R antag-1 147 | OX1R HTRF conf inactive | CHO-K1 HTRF 55
C[C@H](CO)N1C[C@H](C)[C@H](CN(C)S(=O)(=O)c2ccccc2)OCc2cnnn2CCCC1=O	none (no result: CHO parental Ca, OX1R antag-1, GPR7 antag, OX1R antag-2)
C/C(=N\NC(=O)c1cccc(Br)c1)c1cccnc1	none (no result: CHO parental Ca, OX1R antag-1, OX1R antag-2)
Cn1ccnc1Sc1ccc(C(N)=O)cc1[N+](=O)[O-]	OX1R antag-1 93.7 | OX1R HTRF conf inactive | CHO-K1 HTRF 31.9
CCCCNC(=O)C1c2ccccc2OCC(=O)N1CC(F)(F)F (configuration not stated)	none (no result: CHO parental Ca, OX1R antag-1, GPR7 antag, OX1R antag-2)
COC(=O)C1=CN(c2ccc(C)cc2)C(N)=C(C#N)C1c1ccc(OC)cc1 (configuration not stated)	none (no result: CHO parental Ca, OX1R antag-1, GPR7 antag, OX1R antag-2)
Cc1cc(O)cc(=O)n1-c1cc(F)c(F)c(F)c1	none (no result: CHO parental Ca, OX1R antag-1, GPR7 antag, OX1R antag-2)
Cc1ccc(C2CC(c3ccco3)n3ncnc3N2)cc1 (configuration not stated)	none
CCC(=O)Nc1nnc(S(=O)(=O)N(C)c2cc(C)cc(C)c2)s1	none (no result: CHO parental Ca, OX1R antag-1, OX1R antag-2)
Cc1cccc(NC(=O)C2CCCN(S(=O)(=O)c3cccc4nsnc34)C2)c1 (configuration not stated)	OX1R antag-1 91.0 | OX1R HTRF conf 57.0 | CHO-K1 HTRF inactive
CCCOc1cccc(NC(=O)c2cc(C)oc2C)c1	OX1R antag-1 77.7 | OX1R HTRF conf inactive | CHO-K1 HTRF inactive
Cc1cc(C)n2[nH]c(=O)c(N=Nc3ccccc3)c2n1	OX1R antag-1 188.3 | OX1R HTRF conf inactive | CHO-K1 HTRF 86.4
COC(=O)CCN(C(=O)c1ccc([N+](=O)[O-])cc1)c1ccccn1	none
CC(O)(c1cccnc1)c1nc(-c2cc(F)cc(F)c2)cs1 (configuration not stated)	none (no result: CHO parental Ca, OX1R antag-1, GPR7 antag, OX1R antag-2)
CCCn1nc([N+](=O)[O-])c(C(C#N)c2nc3ccccc3o2)c(Cl)c1=O (configuration not stated)	OX1R antag-1 86.6 | OX1R HTRF conf inactive | CHO-K1 HTRF 21.7
CN(C)CCOC(=O)c1ccc2c(c1)S(=O)(=O)c1ccccc1C2=O	OX1R antag-1 108 | OX1R HTRF conf inactive | CHO-K1 HTRF 58
O=C(NCC1CCN(C(=O)c2ccc([N+](=O)[O-])cc2)CC1)c1ccc([N+](=O)[O-])cc1	OX1R antag-1 86 | OX1R HTRF conf inactive | CHO-K1 HTRF 36
Cc1cccc(NC(=S)NNc2ncc(C(F)(F)F)cc2Cl)c1	none
O=C(NCc1ccco1)c1sc2ccccc2c1Cl	none
O=C(CSc1ccc2c(c1)OCCO2)NCc1ccccc1	none
C#CCN1C(=O)[C@]2(OCCC=C[C@H]2C)c2ccccc21	none (no result: CHO parental Ca, OX1R antag-1, GPR7 antag, OX1R antag-2)
O=C(CSc1nnc2ccccn12)NNC(=O)c1ccc([N+](=O)[O-])cc1	OX1R antag-1 97 | OX1R HTRF conf inactive | CHO-K1 HTRF 36
COc1ccccc1C(=O)NCCCCNC(=O)c1ccccc1OC	OX1R antag-1 79 (no result: GPR7 antag) | OX1R HTRF conf 59 | CHO-K1 HTRF inactive
COc1cc(/C=C2\CCCc3c2nc2ccccc2c3C(=O)O)cc([N+](=O)[O-])c1O	none
COc1cc2c(cc1O)CC[n+]1cc3c(OC)c(OC)ccc3cc1-2	OX1R antag-1 77 | OX1R HTRF conf inactive | CHO-K1 HTRF 37
O=C(c1ccc([N+](=O)[O-])cc1[N+](=O)[O-])N1CCCC1	OX1R antag-1 112 | OX1R HTRF conf inactive | CHO-K1 HTRF 46
O=[N+]([O-])c1c(NCCO)cc(N2CCC3(CC2)OCCO3)c2nonc12	OX1R antag-1 170 | OX1R HTRF conf inactive | CHO-K1 HTRF 82
COc1ccc(CCN2C(=O)c3cccnc3C2=O)cc1OC	OX1R antag-1 82 | OX1R HTRF conf inactive | CHO-K1 HTRF 21
O=C1CCCN1CCCNc1nc(NCc2ccccc2)nc2ccsc12	none (no result: CHO parental Ca, OX1R antag-1, GPR7 antag, OX1R antag-2)
CCOC(=O)C1=CCN(S(=O)(=O)c2ccccc2C)C1c1ccccc1 (configuration not stated)	none (no result: CHO parental Ca, OX1R antag-1, GPR7 antag, OX1R antag-2)
C[C@@H]1COc2cc(N3CCN(Cc4ccccc4F)CC3)ccc2S(=O)(=O)N1	none (no result: CHO parental Ca, OX1R antag-1, GPR7 antag, OX1R antag-2)
CC(C)(C)OC(=O)N/N=C\c1ccc([N+](=O)[O-])s1	OX1R antag-1 88 | OX1R HTRF conf inactive | CHO-K1 HTRF 44
CC(=O)N(/N=C1\Sc2ccccc2C1=O)c1ccccc1C	OX1R antag-1 105 | OX1R HTRF conf inactive | CHO-K1 HTRF inactive

Bioassay records (PubChem)
